The values that follow come from ChEMBL document CHEMBL3228025, “Synthesis and analgesic activities of some (4-substituted phenyl-1-piperazinyl)alkyl 2-aminobenzoates and 2-aminonicotinates” (J Med Chem, 1979).

In general, LD50 refers to the dose at which mortality reaches 50%. Lower therefore signals greater toxicity. A word on the ED50: it is the dose at which the effect has come halfway, by size or by number of responders.

A short description of data set [1]: Acute toxicity in po dosed CD1 mouse after 7 days. It counts as organism-based. The conditions noted are these: in vivo. The procedure, abridged: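 Male CD1 mice, 20 ± 2 g, oral dosing at 10 mL/kg as an aqueous solution or suspension in 1% Tween 80 in distilled water. At least 10 animals per dose level, observed for 7 days. Oral LD50 calculated by the Litchfield–Wilcoxon method.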

Data set [2] concerns Mus musculus. As to the kind of experiment: Analgesic activity in po dosed CD1 mouse assessed as inhibition of acetic acid-induced writhing administered 30 mins prior to acetic acid challenge measured after 15 mins. It counts as functional. The procedure, abridged:
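Male CD1 mice, 20 ± 2 g, randomly grouped and dosed orally at several levels (10 mL/kg, 1% Tween 80 vehicle), with at least two groups of six per dose. After 30 min, 0.6% acetic acid was given ip at 10 mL/kg, and writhes were counted per group over 15 min. ED50 (dose halving writhes) was read graphically, with no SEM computed.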
(An intraperitoneal irritant provokes the stretching counted in writhing tests.)

Data set [3] concerns Mus musculus. Briefly: Analgesic activity in po dosed OF1 mouse assessed as dose required to double paw licking reaction time after 30 mins by hot plate test. To be noted: 0.5 h. It counts as functional. The procedure, abridged: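 Male OF1 mice, 20 ± 2 g, given oral doses at several levels in 1% Tween 80 at 10 mL/kg, at least 10 per dose. After 30 min each mouse was placed on a metal plate at 56 °C and paw-licking latency was recorded. ED2 (dose doubling latency) was read graphically, with SEM and Dunnett's t versus controls.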
Background: In hot-plate and tail-flick tests a longer latency is read as antinociception.

A further data set relates to Rattus norvegicus. Briefly: Antiinflammatory activity in po dosed CD1 rat assessed as inhibition of carrageenan-induced paw edema administered 1 hr prior to carrageenan challenge measured after 3 hrs.

Consider `O=C(OCCN1CCN(c2cccc(Cl)c2)CC1)c1ccccc1Nc1ccnc2c(C(F)(F)F)cccc12`, for which, in data set [1], the LD50 at 168 h was above 3000 mg/kg. For the same compound, the median effective dose (ED50) with Mus musculus [2] was 18 mg/kg. Further, the ED2 in the data set on Mus musculus [3] was above 300 mg/kg. For the same compound, the ED40 with Rattus norvegicus is 100 mg/kg.
In turn, `O=C(OCCN1CCN(c2cc(C(F)(F)F)cc(C(F)(F)F)c2)CC1)c1ccccc1Nc1ccnc2cc(C(F)(F)F)ccc12` had an LD50 at 168 h in data set [1] of 4000 mg/kg. Also, the ED50 in the data set with Mus musculus [2] was 20 mg/kg. Besides, the ED2 with Mus musculus [3] was above 300 mg/kg. The ED40 in the data set with Rattus norvegicus turned out to be 80 mg/kg.
As for `O=C(OCCN1CCN(c2cccc(C(F)(F)F)c2)CC1)c1ccccc1Nc1ccnc2c(C(F)(F)F)cccc12`, the LD50 at 168 h in data set [1] is above 3000 mg/kg. For the same compound, in the data set on Mus musculus [2], the ED50 was 40 mg/kg. Besides, in the data set on Mus musculus [3], the ED2 was 100 mg/kg. Besides, in the data set on Rattus norvegicus, the ED40 was 120 mg/kg.
Consider `O=C(OCCN1CCN(c2cccc(OC(F)(F)F)c2)CC1)c1ccccc1Nc1ccnc2cc(OC(F)(F)F)ccc12`, for which the LD50 at 168 h in data set [1] was determined as 3500 mg/kg. Moreover, the ED50 with Mus musculus [2] was determined as 70 mg/kg. In addition, the ED2 in the data set on Mus musculus [3] is above 300 mg/kg. The ED40 in the data set on Rattus norvegicus was determined as 75 mg/kg.
As to `O=C(OCCN1CCN(c2cccc(C(F)(F)F)c2)CC1)c1ccccc1Nc1ccnc2cc(C(F)(F)F)ccc12` [ANTRAFENINE], in data set [1], the LD50 at 168 h was found to be 4000 mg/kg. Further, the ED50 with Mus musculus [2] turned out to be 6 mg/kg. Moreover, the ED2 in the data set with Mus musculus [3] was determined as 30 mg/kg. In addition, in the data set with Rattus norvegicus, the ED40 is 40 mg/kg.
`O=C(OCCN1CCN(c2cccc(OC(F)(F)F)c2)CC1)c1ccccc1Nc1ccnc2cc(Cl)ccc12` displayed an LD50 at 168 h in data set [1] of 4000 mg/kg. Also, in the data set with Mus musculus [2], the ED50 stood at 120 mg/kg. Also, the ED2 in the data set on Mus musculus [3] was above 300 mg/kg. Further, the ED40 with Rattus norvegicus came to 50 mg/kg.
In the case of `Cc1ccc(Cl)cc1N1CCN(CCOC(=O)c2ccccc2Nc2ccnc3cc(C(F)(F)F)ccc23)CC1`, the LD50 at 168 h in data set [1] is 3000 mg/kg. In addition, in the data set on Mus musculus [2], the ED50 turned out to be 20 mg/kg. Also, in the data set on Mus musculus [3], the ED2 is above 300 mg/kg. For the same compound, the ED40 in the data set with Rattus norvegicus amounted to 65 mg/kg.
In data set [1], `O=C(OCCN1CCN(c2ccccc2)CC1)c1ccccc1Nc1ccnc2cc(C(F)(F)F)ccc12` had an LD50 at 168 h of 2500 mg/kg. Moreover, the ED50 in the data set on Mus musculus [2] came out at 30 mg/kg. In the data set with Mus musculus [3], the ED2 was 300 mg/kg. The ED40 with Rattus norvegicus was determined as 40 mg/kg.
On the same counts, the results for `O=C(OCCN1CCN(c2cccc(Cl)c2)CC1)c1ccccc1Nc1ccnc2cc(OC(F)(F)F)ccc12` are 4000 mg/kg, 20 mg/kg, 300 mg/kg and 85 mg/kg.
